# Rows were chosen to be rich in hits. Some 1.1% of all compounds tested hit in one or more screens of this group.
# CAL PDZ FP-1: blocks peptide binding to the human CAL PDZ domain. Q9HD26. purified CAL PDZ, TMR-peptide fluorescence polarization, 1 h. inhibition, % at 24.9 µM. actives 0.92% (n = 300,000);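 active means mean inhibition of at least 30% with at least half of replicates also reaching 30%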;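 further: 0% = DMSO neutral control and 100% = excess unlabeled competitor peptide PRC23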
# Keap1-Nrf2 PPI: inhibitors of human Keap1-Nrf2 protein-protein interaction. Q14145. Keap1 Kelch-Nrf2 peptide fluorescence polarization, 1536-well. inhibition, % at 9.4 µM. actives 0.15% (n = 340,000). AID 504523; in the data active means inhibition above about 12%;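 further: human Keap1 Kelch domain with fluorescein labeled Nrf2 9mer peptide probe; 0% = neutral control wells and 100% = peptide positive control; higher means more block of Keap1 binding to Nrf2 peptide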
# Target sequence (Q14145 whole entry, looked up, the tested form may be a part): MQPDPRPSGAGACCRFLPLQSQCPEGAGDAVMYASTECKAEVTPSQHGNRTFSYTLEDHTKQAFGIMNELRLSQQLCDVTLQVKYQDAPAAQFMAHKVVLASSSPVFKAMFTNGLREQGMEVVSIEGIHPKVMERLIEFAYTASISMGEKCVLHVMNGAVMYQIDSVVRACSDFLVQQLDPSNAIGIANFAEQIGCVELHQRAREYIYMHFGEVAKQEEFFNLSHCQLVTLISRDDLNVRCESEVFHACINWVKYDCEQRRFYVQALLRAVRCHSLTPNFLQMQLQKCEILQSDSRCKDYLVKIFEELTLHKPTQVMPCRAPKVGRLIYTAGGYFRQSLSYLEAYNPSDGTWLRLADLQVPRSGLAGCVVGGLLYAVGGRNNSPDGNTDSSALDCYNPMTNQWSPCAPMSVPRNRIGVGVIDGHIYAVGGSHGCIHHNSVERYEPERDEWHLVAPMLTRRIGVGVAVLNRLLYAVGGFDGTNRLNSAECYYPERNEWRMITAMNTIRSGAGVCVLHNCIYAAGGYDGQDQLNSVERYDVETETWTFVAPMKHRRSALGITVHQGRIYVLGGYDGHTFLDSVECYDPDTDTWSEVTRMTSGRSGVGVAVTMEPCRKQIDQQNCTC
# C-LANA FP: inhibitors of KSHV LANA C-terminal domain DNA binding; MBP-C-LANA/FAM-LBS DNA binding, fluorescence polarization; AID 504423; inhibition, % at 9 µM; actives 0.078% (n = 340,000);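 active means highest replicate inhibition at or above 60% at 9 µM, even if other replicates fall short; inactive means all replicates below 60% inhibition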;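 further: 0% = neutral control wells and 100% = 4 µM acridine orange control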
# miR122 inh: miR-122 inhibition in Huh7 cells; AID 602342; activation (reporter increase), % at 12.5 µM; actives 0.3% (n = 340,000); Huh7 miR-122 Renilla luciferase sensor, 48 h; neutral wells = 0, positive control = 100;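 active means mean replicate activation score at least 90 and every replicate individually at or above 90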;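 further: higher luciferase means less miR-122 activity so hits act as miR-122 inhibitors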
# CAL PDZ FP-2: human CAL PDZ-peptide interaction inhibition; Q9HD26; purified CAL PDZ, TMR-peptide fluorescence polarization, 1 h; inhibition, % at 20 µM; actives 0.02% (n = 330,000); AID 504414;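 active means highest replicate inhibition of at least 40%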;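 further: plate controls were DMSO neutral control wells for no effect and unlabeled competitor peptide control wells for full effect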
#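 System: tagged CAL PDZ domain. Schedule: 1 h room-temperature incubation prior to read. Signal: fluorescence polarization (mP). Measure: percent inhibition from loss of millipolarization.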
# Keap1 TSA: binders of human Keap1 Kelch domain; Keap1 Kelch thermal shift, delta Tm; stronger effect = higher value; AID 651823; shares compounds with Keap1-Nrf2 PPI; actives 8% (n = 400); max delta Tm, degrees C; in the data active means max delta Tm above about 0.48 degrees C
# Dye-only ctr: counter-screen for Keap1 thermal shift hits: dye-only artifacts | shares compounds with Keap1-Nrf2 PPI | delta Tm, degrees C (test concentration not listed) | 140 tested, under 10 active | Sypro Orange dye-only thermal melt, no protein, delta Tm; top dose 26 µM | AID 651858;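 active means at highest dose tested, delta Tm positive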
# * = called active by the depositor; / = no result shown; [ ] = remark or other dose.
SMILES,CAL PDZ FP-1,Keap1-Nrf2 PPI,C-LANA FP,miR122 inh,CAL PDZ FP-2,Keap1 TSA,others
CN1CC=C2C(C#N)=C(N)C(C#N)(C#N)[C@H](c3cccs3)[C@H]2C1,5.5,26.0*,56.8,-1.5,0.1,-0.02,Dye-only ctr=-27.6
Cc1n[nH]c(C)c1N1C(=O)c2cccc3c(N4CCCCCC4)ccc(c23)C1=O,-1.4,15.7*,42.5,-12.3,-2.2,-0.13,
C[C@@H]1CN([C@@H](C)CO)C(=O)c2cc(NC(=O)Nc3ccc4c(c3)OCO4)ccc2O[C@@H](C)CCCCO[C@H]1CN(C)C,/,/,/,1.6[16.7 µM],/,/,
Cn1nnnc1SCC(=O)NCc1cccs1,52.8*,-2.0,-1.0,-2.9,-0.7,/,
O=C(COC(=O)CN1C(=O)c2ccccc2C1=O)Nc1ncc(Cl)cc1Cl,-2.4,-4.0,-0.3,1.0,-0.3,/,
O=C(C[C@H]1C[C@H]2c3cc(NC(=O)C4CCC4)ccc3O[C@H]2[C@@H](CO)O1)NCc1ccccc1,/,/,/,-3.7[16.7 µM],/,/,
Cc1noc(C)c1NC(=O)N(C)C[C@H]1OCCCC[C@@H](C)Oc2ccc(N(C)C)cc2C(=O)N([C@H](C)CO)C[C@H]1C,/,/,/,3.1[16.7 µM],/,/,
COc1ccc(CN(C)C[C@H]2OCCCC[C@H](C)Oc3ccc(NS(=O)(=O)c4ccc(F)cc4)cc3C(=O)N([C@H](C)CO)C[C@H]2C)cc1,/,/,/,4.4[16.7 µM],/,/,
Cc1ccc(S(=O)(=O)Nc2cc(C(C(=O)OC(C)C)C(=O)C(F)(F)F)c(O)c3ccccc23)c(C)c1 (configuration not stated),/,50.9*,-1.6,-6.6,0.3,10.3*,
CCOc1cc(C)c(C(C)C)cc1S(=O)(=O)N1CCN(C)CC1,-2.1,-0.8,-1.7,54.0,0.5,/,
COCC#Cc1cnc2c(c1)C(=O)N([C@@H](C)CO)C[C@@H](C)[C@H](CN(C)Cc1ccc(F)cc1)O2,/,/,/,1.9[16.7 µM],/,/,
COc1ccccc1Cn1c(=S)[nH]c2ccccc2c1=O,0.6,98.8*,-2.5,/,-2.7,0.01,
CCC(C)(C)n1nnnc1C(c1cc2ccc(OC)cc2[nH]c1=O)N1CCc2ccccc2C1 (configuration not stated),1.2,9.6*,34.5,-3.0,-0.7,-0.13,Dye-only ctr=-24.5
C[C@H](CO)N1C[C@H](C)[C@@H](CN(C)C(=O)Nc2ccc(F)cc2)Oc2c(NS(C)(=O)=O)cccc2C1=O,/,/,/,14.9[16.7 µM],/,/,
COC(=O)c1cc2ccsc2n1Cc1ccccc1F,-1.8,-7.2,1.7,1.3,0.0,/,
Cc1ccccc1C(=O)NN1C(=O)CSC1=S,-6.0,0.1,0.9,1.1,1.0,/,
O=C(C1=NN(c2ccccc2)C2C(=O)N(c3ccccc3)C(=O)C12)c1ccccc1 (configuration not stated),-0.1,53.7*,14.4,/,-2.3,-0.11,Dye-only ctr=-5.22
CCOC(=O)Cn1c(=O)n(CC(=O)OCC)c2ccccc21,-2.9,2.1,1.7,11.5,-2.7,/,
Cc1cc(NC(=O)CSc2nnc(-c3ccncc3)n2C)n(-c2ccccc2)n1,77.4*,14.6*,11.9,-3.3,0.3,-0.15,Dye-only ctr=-22.3
COC1OC2COC(c3ccccc3)OC2C2OC(c3ccccc3)OC12 (configuration not stated),/,/,/,-7.3,/,/,
Cc1snc(S(=O)(=O)/C(C#N)=N/Nc2cccc(C(F)(F)F)c2)c1C#N,-2.2,12.1*,-2.1,8.6,-2.4,0.19,
C[C@@H]1CN([C@H](C)CO)C(=O)Cc2cc(NS(=O)(=O)c3ccc(Cl)cc3)ccc2O[C@@H]1CN(C)C(=O)Nc1ccc2c(c1)OCO2,/,/,/,-6.8[16.7 µM],/,/,
Cc1ccccc1NC(=O)c1sc(NC(=O)C2CC2)nc1C,/,28.4*,11.9,2.4,-1.3,0.01,
CCn1nnnc1SCC(=O)N(C)C1CCS(=O)(=O)C1 (configuration not stated),/,37.2*,15.4,2.4,0.6,-0.13,
Cc1ccc(C)c(S(=O)(=O)Nc2ccc(O)c3ccccc23)c1,2.2,4.1,-1.8,/,0.0,/,
SMILES,CAL PDZ FP-1,Keap1-Nrf2 PPI,C-LANA FP,miR122 inh,CAL PDZ FP-2,Keap1 TSA,others
O=C(COC(=O)COc1ccc(Cl)cc1Br)NC1CCCCCC1,10.0,-4.8,-1.0,-12.8,-2.2,/,
Cc1cccn2c(=O)c3cc(S(=O)(=O)c4ccccc4)c(=N)n(Cc4cccnc4)c3nc12,-11.8,19.5*,31.3,6.4,-5.7,-0.02,
N#Cc1cnn2c1nc(N1CCCCC1)c1ccccc12,-4.9,3.4,-0.7,133.8*,-0.1,/,
O=C1NC(=O)/C(=C/c2ccccc2Cl)N1,-5.2,112.0*,-1.4,-5.3,-1.6,-0.15,
COc1ccc(CN(C)C[C@@H]2Oc3ccc(NC(=O)C4CC4)cc3CC(=O)N([C@H](C)CO)C[C@H]2C)cc1,/,/,/,1.4[16.7 µM],/,/,
CNC[C@@H]1OCCCC[C@H](C)Oc2ccc(N(C)C)cc2C(=O)N([C@@H](C)CO)C[C@H]1C,/,/,/,-1.2[16.7 µM],/,/,
CCN(CC)CCN1C(=O)c2cccc3cc(N)cc(c23)C1=O,-3.5,13.5*,59.7,-16.4,/,-0.08,
CCOc1cc(S(=O)(=O)NC2CCCC2)ccc1Cl,/,-0.9,0.3,26.4,0.0,/,
Cc1ccc(S(=O)(=O)Nc2ccc(O)c3ccccc23)c(C)c1,-6.4,12.1*,1.3,9.3,0.4,1.23*,
C[C@H](CO)N1C[C@H](C)[C@H](CN(C)C)Oc2ccc(NC(=O)Nc3ccc4c(c3)OCO4)cc2CC1=O,/,/,/,-3.1[16.7 µM],/,/,
c1ccc(-c2cc(N3CCOCC3)nc(-c3ccccc3)n2)cc1,1.6,-1.8,-0.6,-11.0,0.5,/,
Cc1ccccc1NC(=O)c1cnn(-c2ccccc2)c1C,/,-0.2,-0.3,-2.7,1.5,/,
Cc1cc2nc3c(=O)[nH]c(=O)[nH]c3nc2c([N+](=O)[O-])c1N,0.4,89.1*,109.2*,-13.6,1.0,0.18,Dye-only ctr=-26.8
Cc1ccc(C)c(N2CCN(C(=O)c3cc4ccccn4n3)CC2)c1,-1.4,16.3*,44.3,/,0.0,0.38,Dye-only ctr=-28.2
NS(=O)(=O)c1ccc(N=Nc2c[nH]c(=O)c(O)c2)cc1,-9.0,34.5*,68.5*,-6.0,/,0.54*,Dye-only ctr=-26.1
COCC(=O)Nc1ccc2c(c1)C(=O)N(C)C[C@@H](OC)[C@H](C)CN(C(=O)CN1CCOCC1)[C@H](C)CO2,/,/,/,-19.4[16.7 µM],/,/,
CC(=O)c1sc(-c2ccc(Cl)cc2)cc1N,-3.7,3.4,-0.6,/,0.4,/,

# Screening results as filed in PubChem BioAssay.
